Data reported in ChEMBL document CHEMBL3745654, “N-Alkylated arylsulfonamides of (aryloxy)ethyl piperidines: 5-HT(7) receptor selectivity versus multireceptor profile” (Bioorg Med Chem, 2016).
The source made the active and inactive calls. No cut-off for these calls is given here.

Key:
Mus musculus [1] = test: Antidepressant-like activity in ip dosed Swiss albino mouse assessed as reduction in immobility time dosed 60 mins before test measured after 6 mins by forced swim test; type: functional; settings: read-out: MED
How it was run: (§1)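 Male Swiss albino mice (22–26 g), 7–12 per dose. Compounds dissolved in distilled water and given ip 60 min before test. Each mouse placed for 6 min in a glass cylinder with 10 cm of water at 23–25 °C. Immobility (floating with minimal movement) scored over the last 4 min by a blinded observer. One-way ANOVA with Bonferroni.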

Rattus norvegicus = test: Effect on exploratory activity in PCP-treated Sprague-Dawley rat at 1 mg/kg, ip dosed 1 hr and 15 mins before familiarization phase by novel object recognition test; type: functional, organism-based
How it was run: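 Male Sprague–Dawley rats (~250 g), 7–12 per group, PCP-induced deficit model. Compounds ip 1 h and 15 min before T1. Day 1: 5-min arena habituation. Day 2: two 3-min trials 1 h apart, with two identical objects, then one replaced by a novel object. Exploration and distance video-tracked; discrimination index computed; ANOVA with Newman–Keuls.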

[2] = Drug metabolism in mouse liver microsomes assessed as retention time of hydroxylated metabolite at 20 uM at pH 7.4 incubated for 15 mins by UPLC/MS analysis in presence of NADPH; type: ADME; settings: pH 7.4, 0.25 h
How it was run: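 Compound (20 µM) incubated with mouse liver microsomes (0.2 mg/ml) in 100 mM potassium phosphate, pH 7.4, 37 °C. Reaction started with NADPH-regenerating system; blank without NADPH run in parallel. Sampling at 5, 15, 30 and 60 min (some to 120 min), in duplicate. Levallorphan internal standard; UPLC/MS quantitation. t1/2 from ln % remaining vs time.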

[3] = molecular target: 5-hydroxytryptamine receptor 2A (Homo sapiens, UniProt P28223); test: Antagonist activity at human 5-HT2A receptor expressed in HEK293 cells assessed as inhibition of serotonin-induced inositol-1-phosphate accumulation at 1 uM after 30 mins by HTRF assay; type: functional, cell-based
How it was run: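 Cellular functional antagonist assay in HEK293 cells stably expressing human 5-HT2A receptor, run externally. Inhibition of control agonist response (serotonin 100 nM) measured with compound at 10^-6 M.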

Mus musculus [4] = test: Antidepressant-like activity in Swiss albino mouse assessed as reduction in immobility time at 1.25 to 5 mg/kg, ip dosed 60 mins before test measured after 6 mins by forced swim test; type: functional, organism-based; how it was run: as §1
Mus musculus [5] = test: Toxicity in Swiss albino mouse assessed as effect on spontaneous locomotor activity at 1.25 to 5 mg/kg, ip dosed 60 mins before test measured after 2 to 6 mins; type: organism-based; settings: in vivo
Mus musculus [6] = test: Toxicity in Swiss albino mouse assessed as effect on spontaneous locomotor activity at 0.312 to 1.25 mg/kg, ip dosed 60 mins before test measured after 2 to 6 mins; type: organism-based; settings: in vivo
Mus musculus [7] = test: Antidepressant-like activity in Swiss albino mouse assessed as reduction in immobility time at 0.312 to 1.25 mg/kg, ip dosed 60 mins before test measured after 6 mins by forced swim test; type: functional, organism-based; how it was run: as §1

Chain of 5-hydroxytryptamine receptor 2A (P28223 whole entry): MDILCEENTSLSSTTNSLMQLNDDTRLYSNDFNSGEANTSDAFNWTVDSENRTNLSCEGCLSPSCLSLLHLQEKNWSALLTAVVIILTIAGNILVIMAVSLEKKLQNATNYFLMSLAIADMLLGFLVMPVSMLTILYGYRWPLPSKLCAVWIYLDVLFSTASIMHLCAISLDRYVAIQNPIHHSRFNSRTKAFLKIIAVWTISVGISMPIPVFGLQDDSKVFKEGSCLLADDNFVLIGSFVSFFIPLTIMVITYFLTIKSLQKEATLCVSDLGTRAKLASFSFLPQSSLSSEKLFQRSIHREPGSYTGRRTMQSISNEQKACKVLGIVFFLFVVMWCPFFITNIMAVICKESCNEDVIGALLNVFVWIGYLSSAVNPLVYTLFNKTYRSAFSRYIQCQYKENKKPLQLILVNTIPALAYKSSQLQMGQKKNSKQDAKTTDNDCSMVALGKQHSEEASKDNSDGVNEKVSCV

SMILES | minimal effective dose (Mus musculus [1]) | Activity (Rattus norvegicus) | Retention_time [2] | inhibition [3] | Activity (Mus musculus [4]) | Activity (Mus musculus [5]) | Activity (Mus musculus [6]) | Activity (Mus musculus [7])
Cn1cc(S(=O)(=O)N(CC2CC2)C2CCN(CCOc3ccccc3C(C)(C)C)CC2)cn1 | 1.25 mg/kg | inactive | 4.72 min | – | – | – | – | –
CN(C1CCN(CCOc2ccccc2-c2ccccc2)CC1)S(=O)(=O)c1cnn(C)c1 | – | – | – | 85% | Active | Non-toxic | – | –
CN(C1CCN(CCOc2ccccc2C(C)(C)C)CC1)S(=O)(=O)c1cnn(C)c1 | – | – | 4.09 min | – | – | – | Non-toxic | Active
Cn1cc(S(=O)(=O)N(CC2CC2)C2CCN(CCOc3ccccc3-c3ccccc3)CC2)cn1 | 1.25 mg/kg | inactive | – | 94% | – | – | – | –
